Test results reported in ChEMBL document CHEMBL1124366, “Synthesis and biological properties of N63-carboxamides of teicoplanin antibiotics. Structure-activity relationships” (J Med Chem, 1989).
Converted amounts (≈) assume the structure as drawn.

Columns and labels:
Format in all cases: functional
Escherichia coli = test: In vitro minimum inhibitory concentration against Escherichia coli SKF 12140
Streptococcus pyogenes [1] = test: Subcutaneously administration into mice infected with Streptococcus pyogenes C 203; conditions: sc
In short: (§1)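 Mice (five per treatment group, five groups) infected intraperitoneally with about 10⁵ cells of Strep. pyogenes C 203, about 100× the LD50. ED50 (mg/kg) was calculated from the percentage of mice surviving at each dose on day 7.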

Pseudomonas aeruginosa = test: In vitro minimum inhibitory concentration against Pseudomonas aeruginosa ATCC 10145
[2] = test system: Staphylococcus epidermidis; test: In vitro minimum inhibitory concentration against Staphylococcus epidermis ATCC 12228
[3] = test system: Staphylococcus haemolyticus; test: In vitro minimum inhibitory concentration against Staphylococcus hemolyticus 602 cell line; conditions: strain 602
Staphylococcus aureus = test: In vitro minimum inhibitory concentration against Staphylococcus aureus Tour
Streptococcus pneumoniae = test: In vitro minimum inhibitory concentration against Streptococcus pneumoniae UC41
Streptococcus pyogenes [4] = test: In vitro minimum inhibitory concentration against Streptococcus pyogenes C 203
Enterococcus faecalis = test: In vitro minimum inhibitory concentration against Streptococcus faecalis ATCC 7080
Proteus vulgaris = test: In vitro minimum inhibitory concentration against Proteus vulgaris X 19 ATCC 881
Streptococcus pyogenes [5] = test: In vivo effective dose given perorally to mice infected with Streptococcus pyogenes C 203; conditions: po; in short: as §1

MIC (Escherichia coli) | MIC (Pseudomonas aeruginosa) | MIC [2] | MIC (Staphylococcus aureus) | MIC (Streptococcus pneumoniae) | MIC (Streptococcus pyogenes [4]) | MIC (Enterococcus faecalis) | MIC (Proteus vulgaris) | Structure (SMILES) | ED50 (Streptococcus pyogenes [1]) | MIC [3] | ED50 (Streptococcus pyogenes [5])
16 µg/mL (≈ 12.6 µM) | 64 µg/mL (≈ 50.4 µM) | 0.06 µg/mL (≈ 0.0473 µM) | 0.12 µg/mL (≈ 0.0946 µM) | 0.12 µg/mL (≈ 0.0946 µM) | 0.12 µg/mL (≈ 0.0946 µM) | 0.12 µg/mL (≈ 0.0946 µM) | > 128 µg/mL | CNCCN(C)C(=O)[C@H]1NC(=O)[C@H]2NC(=O)[C@H](NC(=O)[C@@H]3NC(=O)[C@H]4NC(=O)[C@@H](Cc5ccc(c(Cl)c5)Oc5cc3cc(c5O)Oc3ccc(cc3Cl)[C@H]2O)NC(=O)[C@H](N)c2ccc(O)c(c2)Oc2cc(O)cc4c2)c2ccc(O)c(c2)-c2c(O)cc(O)cc21 | 1.25 mg/kg | 0.12 µg/mL (≈ 0.0946 µM) | –
8 µg/mL (≈ 6.3 µM) | 32 µg/mL (≈ 25.2 µM) | 0.06 µg/mL (≈ 0.0473 µM) | 0.06 µg/mL (≈ 0.0473 µM) | 0.12 µg/mL (≈ 0.0946 µM) | 0.06 µg/mL (≈ 0.0473 µM) | 0.12 µg/mL (≈ 0.0946 µM) | 64 µg/mL (≈ 50.4 µM) | CCNCCNC(=O)[C@H]1NC(=O)[C@H]2NC(=O)[C@H](NC(=O)[C@@H]3NC(=O)[C@H]4NC(=O)[C@@H](Cc5ccc(c(Cl)c5)Oc5cc3cc(c5O)Oc3ccc(cc3Cl)[C@H]2O)NC(=O)[C@H](N)c2ccc(O)c(c2)Oc2cc(O)cc4c2)c2ccc(O)c(c2)-c2c(O)cc(O)cc21 | 1.25 mg/kg | 0.12 µg/mL (≈ 0.0946 µM) | –
4 µg/mL (≈ 3.06 µM) | 64 µg/mL (≈ 48.9 µM) | 0.06 µg/mL (≈ 0.0458 µM) | 0.06 µg/mL (≈ 0.0458 µM) | 0.06 µg/mL (≈ 0.0458 µM) | 0.06 µg/mL (≈ 0.0458 µM) | 0.12 µg/mL (≈ 0.0917 µM) | 32 µg/mL (≈ 24.4 µM) | CCN1CCCC1CNC(=O)[C@H]1NC(=O)[C@H]2NC(=O)[C@H](NC(=O)[C@@H]3NC(=O)[C@H]4NC(=O)[C@@H](Cc5ccc(c(Cl)c5)Oc5cc3cc(c5O)Oc3ccc(cc3Cl)[C@H]2O)NC(=O)[C@H](N)c2ccc(O)c(c2)Oc2cc(O)cc4c2)c2ccc(O)c(c2)-c2c(O)cc(O)cc21 (stereo not given in full) | 1.25 mg/kg | 0.12 µg/mL (≈ 0.0917 µM) | –
16 µg/mL (≈ 12.6 µM) | 64 µg/mL (≈ 50.5 µM) | 0.016 µg/mL (≈ 0.0126 µM) | 0.06 µg/mL (≈ 0.0473 µM) | 0.12 µg/mL (≈ 0.0946 µM) | 0.12 µg/mL (≈ 0.0946 µM) | 0.12 µg/mL (≈ 0.0946 µM) | 64 µg/mL (≈ 50.5 µM) | N[C@H]1C(=O)N[C@@H]2Cc3ccc(c(Cl)c3)Oc3cc4cc(c3O)Oc3ccc(cc3Cl)[C@@H](O)[C@@H]3NC(=O)[C@H](NC(=O)[C@@H]4NC(=O)[C@@H](NC2=O)c2cc(O)cc(c2)Oc2cc1ccc2O)c1ccc(O)c(c1)-c1c(O)cc(O)cc1[C@@H](C(=O)N1CCOCC1)NC3=O | 1.02 mg/kg | – | –
8 µg/mL (≈ 6.18 µM) | 64 µg/mL (≈ 49.4 µM) | 0.016 µg/mL (≈ 0.0124 µM) | 0.06 µg/mL (≈ 0.0463 µM) | 0.12 µg/mL (≈ 0.0927 µM) | 0.06 µg/mL (≈ 0.0463 µM) | 0.12 µg/mL (≈ 0.0927 µM) | 64 µg/mL (≈ 49.4 µM) | N[C@H]1C(=O)N[C@@H]2Cc3ccc(c(Cl)c3)Oc3cc4cc(c3O)Oc3ccc(cc3Cl)[C@@H](O)[C@@H]3NC(=O)[C@H](NC(=O)[C@@H]4NC(=O)[C@@H](NC2=O)c2cc(O)cc(c2)Oc2cc1ccc2O)c1ccc(O)c(c1)-c1c(O)cc(O)cc1[C@@H](C(=O)NCCN1CCCC1)NC3=O | 1.6 mg/kg | – | –
8 µg/mL (≈ 6.12 µM) | 32 µg/mL (≈ 24.5 µM) | 0.06 µg/mL (≈ 0.0459 µM) | 0.12 µg/mL (≈ 0.0918 µM) | 0.06 µg/mL (≈ 0.0459 µM) | 0.06 µg/mL (≈ 0.0459 µM) | 0.12 µg/mL (≈ 0.0918 µM) | 64 µg/mL (≈ 49 µM) | N[C@H]1C(=O)N[C@@H]2Cc3ccc(c(Cl)c3)Oc3cc4cc(c3O)Oc3ccc(cc3Cl)[C@@H](O)[C@@H]3NC(=O)[C@H](NC(=O)[C@@H]4NC(=O)[C@@H](NC2=O)c2cc(O)cc(c2)Oc2cc1ccc2O)c1ccc(O)c(c1)-c1c(O)cc(O)cc1[C@@H](C(=O)NC1CN2CCC1CC2)NC3=O (stereo not given in full) | 0.46 mg/kg | – | –
8 µg/mL (≈ 5.85 µM) | 64 µg/mL (≈ 46.8 µM) | 0.06 µg/mL (≈ 0.0439 µM) | 0.12 µg/mL (≈ 0.0878 µM) | 0.12 µg/mL (≈ 0.0878 µM) | 0.06 µg/mL (≈ 0.0439 µM) | 0.12 µg/mL (≈ 0.0878 µM) | 32 µg/mL (≈ 23.4 µM) | CCCCN(CCCC)CCCNC(=O)[C@H]1NC(=O)[C@H]2NC(=O)[C@H](NC(=O)[C@@H]3NC(=O)[C@H]4NC(=O)[C@@H](Cc5ccc(c(Cl)c5)Oc5cc3cc(c5O)Oc3ccc(cc3Cl)[C@H]2O)NC(=O)[C@H](N)c2ccc(O)c(c2)Oc2cc(O)cc4c2)c2ccc(O)c(c2)-c2c(O)cc(O)cc21 | 0.72 mg/kg | – | –
8 µg/mL (≈ 6.1 µM) | 32 µg/mL (≈ 24.4 µM) | 0.03 µg/mL (≈ 0.0229 µM) | 0.12 µg/mL (≈ 0.0915 µM) | 0.12 µg/mL (≈ 0.0915 µM) | 0.06 µg/mL (≈ 0.0458 µM) | 0.12 µg/mL (≈ 0.0915 µM) | 32 µg/mL (≈ 24.4 µM) | CCN(CC)CCCNC(=O)[C@H]1NC(=O)[C@H]2NC(=O)[C@H](NC(=O)[C@@H]3NC(=O)[C@H]4NC(=O)[C@@H](Cc5ccc(c(Cl)c5)Oc5cc3cc(c5O)Oc3ccc(cc3Cl)[C@H]2O)NC(=O)[C@H](N)c2ccc(O)c(c2)Oc2cc(O)cc4c2)c2ccc(O)c(c2)-c2c(O)cc(O)cc21 | 0.18 mg/kg | – | –
64 µg/mL (≈ 43.4 µM) | > 128 µg/mL | 0.06 µg/mL (≈ 0.0407 µM) | 0.12 µg/mL (≈ 0.0815 µM) | 0.25 µg/mL (≈ 0.17 µM) | 0.12 µg/mL (≈ 0.0815 µM) | 0.25 µg/mL (≈ 0.17 µM) | > 128 µg/mL | N[C@H]1C(=O)N[C@@H]2Cc3ccc(c(Cl)c3)Oc3cc4cc(c3O)Oc3ccc(cc3Cl)[C@@H](O)[C@@H]3NC(=O)[C@H](NC(=O)[C@@H]4NC(=O)[C@@H](NC2=O)c2cc(O)cc(c2)Oc2cc1ccc2O)c1ccc(O)c(c1)-c1c(O)cc(O)cc1[C@@H](C(=O)NCCCCCC(=O)N[C@@H]1[C@@H](O)[C@@H](O)[C@@H](CO)O[C@H]1O)NC3=O | 2.9 mg/kg | – | –
16 µg/mL (≈ 12.2 µM) | 64 µg/mL (≈ 48.8 µM) | 0.016 µg/mL (≈ 0.0122 µM) | 0.06 µg/mL (≈ 0.0458 µM) | 0.12 µg/mL (≈ 0.0915 µM) | 0.12 µg/mL (≈ 0.0915 µM) | 0.12 µg/mL (≈ 0.0915 µM) | 128 µg/mL (≈ 97.6 µM) | N[C@H]1C(=O)N[C@@H]2Cc3ccc(c(Cl)c3)Oc3cc4cc(c3O)Oc3ccc(cc3Cl)[C@@H](O)[C@@H]3NC(=O)[C@H](NC(=O)[C@@H]4NC(=O)[C@@H](NC2=O)c2cc(O)cc(c2)Oc2cc1ccc2O)c1ccc(O)c(c1)-c1c(O)cc(O)cc1[C@@H](C(=O)NCCN1CCOCC1)NC3=O | 2.2 mg/kg | – | –
16 µg/mL (≈ 12.5 µM) | 32 µg/mL (≈ 25 µM) | 0.03 µg/mL (≈ 0.0234 µM) | 0.06 µg/mL (≈ 0.0468 µM) | 0.12 µg/mL (≈ 0.0937 µM) | 0.12 µg/mL (≈ 0.0937 µM) | 0.12 µg/mL (≈ 0.0937 µM) | 64 µg/mL (≈ 50 µM) | CN1CCN(C(=O)[C@H]2NC(=O)[C@H]3NC(=O)[C@H](NC(=O)[C@@H]4NC(=O)[C@H]5NC(=O)[C@@H](Cc6ccc(c(Cl)c6)Oc6cc4cc(c6O)Oc4ccc(cc4Cl)[C@H]3O)NC(=O)[C@H](N)c3ccc(O)c(c3)Oc3cc(O)cc5c3)c3ccc(O)c(c3)-c3c(O)cc(O)cc32)CC1 | 0.95 mg/kg | – | –
– | – | 0.12 µg/mL (≈ 0.0602 µM) | 0.12 µg/mL (≈ 0.0602 µM) | 0.06 µg/mL (≈ 0.0301 µM) | 0.06 µg/mL (≈ 0.0301 µM) | 0.12 µg/mL (≈ 0.0602 µM) | – | CC(=O)N[C@@H]1[C@H](O[C@@H]2c3ccc(c(Cl)c3)Oc3cc4cc(c3O[C@@H]3O[C@@H](CO)[C@@H](O)[C@H](O)[C@@H]3NC(=O)CCCCCCC(C)C)Oc3ccc(cc3Cl)C[C@H]3NC(=O)[C@H](N)c5ccc(O)c(c5)Oc5cc(O)cc(c5)[C@H](NC3=O)C(=O)N[C@H]4C(=O)N[C@H]3C(=O)N[C@@H]2C(=O)N[C@H](C(=O)NCCCCCN(C)C)c2cc(O)cc(O[C@H]4O[C@H](CO)[C@@H](O)[C@@H](O)[C@@H]4O)c2-c2cc3ccc2O)O[C@@H](CO)[C@@H](O)[C@@H]1O | 0.12 mg/kg | 0.5 µg/mL (≈ 0.251 µM) | 112 mg/kg
